ANO1 block – blocks the mouse calcium-activated chloride channel TMEM16A; Q8BHY3; HEK293 TMEM16A/YFP iodide influx fluorescence, ionomycin; normalized B-score (activity score, 25-100; higher = stronger inhibition) at 10 µM; 310,000 compounds, 1.2% hits;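 active = ratio plate-corrected score three or more library SD toward inhibition, starting fluorescence score within five deviations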;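 note: score derived from kinetic fluorescence span divided by baseline fluorescence per well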
MC4R ag barr – human MC4R agonism via beta-arrestin. P32245. U2OS MC4R beta-arrestin complementation, luminescence; percent of melanotan II response, DMSO zero. 360,000 compounds, 0.98% hits. AID 540308. activation, % at 8.9 µM;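 active = activation above a per-plate cutoff, the mean activation of sample wells on that plate plus 3 SD, cut at about 8% in these data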
CSC inhib – cancer stem cell inhibition. AID 2717. cancer stem cell-like cells viability, luminescence. inhibition, % at 7.5 µM. 300,000 compounds, 1.1% hits; in the data active = inhibition above about 75%; tested in HMLE shEcad cells
MC4R antag cAMP – antagonists of human melanocortin 4 receptor (MC4R). P32245. MC4R-expressing cells, MTII-stimulated cAMP, LANCE TR-FRET. inhibition, % at 6.5 µM. 360,000 compounds, 0.48% hits. AID 540295;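 active = inhibition above its plate's cutoff, the mean of tested wells on that plate plus 3 SD, cut at about 29% in these data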;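 note: 0% = Melanotan II alone and 100% = Melanotan II plus saturating MCL0020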
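Material – human MC4R-expressing U2OS cells · Repeats – no replicates · Detection – TR-FRET with Eu-cAMP and labeled anti-cAMP, 671 nm · Times – compound 30 min, challenge 1 h, detection 1 h · Compound – single nominal compound dose of 6.5 µM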
Beta apoptosis – blocks beta cell apoptosis | protection from apoptosis, % (no concentration beside the values) | INS-1E cytokine-induced death, ATP luminescence, 48 h; percent of positive-control rescue, neutral wells zero | 300,000 compounds, 0.8% hits;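 active = Every replicate reaches about 75%, or at least half do and their mean reaches it too, limit read from the data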;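 note: 0% = cytokine-treated negative control wells and 100% = positive control rescue; higher means more ATP so stronger rescue from cytokine killing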
ANO1 activ – activates or potentiates the mouse TMEM16A chloride channel; HEK293 TMEM16A/YFP-H148Q/I152L, iodide quench fluorescence; hits give low values; B-score at 10 µM; 340,000 compounds, 0.3% hits; AID 623877;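 active = fluorescence-ratio B-score plate-corrected deviation score at least 3 library SD below zero, with starting fluorescence score within 5 deviations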;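 note: channel opened by trigger with iodide after compound preincubation; score built on the fluorescence ratio of max minus min over baseline; more negative score means more quench and so TMEM16A activation or potentiation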
An asterisk follows results filed as active; i = inactive; ? = inconclusive; · = no result shown. Sampled rows, rich in hits. Any-hit rate of the full collection: about 3.8%.

SMILES	ANO1 block	MC4R ag barr	CSC inhib	MC4R antag cAMP	Beta apoptosis	ANO1 activ
Cc1cc(C)n2nc(C(=O)OCC(=O)Nc3cc(S(=O)(=O)N4CCOCC4)ccc3Cl)nc2n1	·	0	·	2	·	i
COc1ccc(-c2sc3ccccc3c2-c2ccc(O)cc2)cc1	·	0	107*	7	9	i
O=C1c2ccccc2C(=O)N1c1ccc(Cl)cc1	i	·	-4	·	-4	·
COc1ccc(OC)c(C(=O)/C=C/c2ccccc2C(F)(F)F)c1	i	1	99*	8	-6	i
O=C(Cc1ccccc1)NN1C(=O)C2C3C=CC(C4CC34)C2C1=O (stereo unspecified)	i	-3	-8	-4	8	i
Cc1cccc(N2CCN(C(=O)c3cn(C)c(=O)c4c3c3ccccc3n4C)CC2)c1C	i	4	60	-3	-16	i
CC(/C=C/c1ccc(O)cc1)=NNc1ccccc1	·	1	·	-3	·	i
COc1ccccc1/C=C\C=N\n1c(-c2ccc(Cl)cc2)n[nH]c1=S	i	8.9*	4	8	4	i
CCCC(=O)NC(c1ccc(Cl)cc1)c1ccc2cccnc2c1O (stereo unspecified)	i	-2	106*	-1	113*	i
O=C(COC(=O)c1ccc(F)c(S(=O)(=O)N2CCOCC2)c1)Nc1ccc2[nH]c(=O)[nH]c2c1	·	-4	1	10	3	i
CCOC(=O)C1CCCN(C(=O)c2cc(C)oc2C)CC1 (stereo unspecified)	·	-2	·	-3	·	·
O=C(O)C1CCN(S(=O)(=O)c2ccc(N3CCC(O)CC3)c([N+](=O)[O-])c2)CC1	i	-3	-11	1	-2	i
COC(=O)C(C(=O)OC)C(c1ccccc1)C(C(=O)c1ccccc1)[N+](=O)[O-] (stereo unspecified)	i	-1	6	7	-4	i
Cc1sc(NC(=O)C2=COCCO2)c(C(N)=O)c1C	i	-2	4	0	-5	i
Cc1cc(C)c2sc(NNC(=O)c3ccc(S(=O)(=O)N4CCc5ccccc5C4)cc3)nc2c1	i	-1	103*	5	101*	i
O=C(Nc1ccc(N2CCOCC2)c(Cl)c1)c1cc2ccccc2o1	25*	0	-7	1	11	i
Cn1nnnc1Sc1ncnc2scc(-c3ccc(Cl)cc3)c12	·	-1	83*	-20	-9	i
Cc1ccc(-c2csc(NC(=O)c3ccc([N+](=O)[O-])o3)n2)cc1	i	-2	127*	-7	46	i
Cn1cc([N+](=O)[O-])c(C(=O)Nc2nc(-c3ccc(Cl)cc3)cs2)n1	i	3	103*	1	·	i
N#CC1=C(N)N2C(=C(C#N)C1c1cccc(Br)c1)Nc1ccccc12 (stereo unspecified)	i	-2	58	3	100*	i
CC(=O)c1ccc(NC(=O)CSc2n[nH]c(-c3cccnc3)n2)cc1	i	-2	1	8	-4	i
C[C@H]1CC[C@H]2C(=O)N3[C@H](c4ccccc4Br)[C@@H](C)CC[C@H]3C(=O)N2[C@@H]1c1ccccc1Br	i	·	54	·	110*	·
COc1ccc(/C=C/C(=O)OCC(=O)c2ccc3c(c2)NC(=O)CO3)cc1	i	13*	-1	9	1	i
CNC(=O)c1ccc(NC(=O)c2ccccc2OCc2c(C)noc2C)cc1	·	0	·	2	·	·
OC(c1ccccc1)(c1nc(-c2cccc(F)c2)cs1)C(F)(F)F (stereo unspecified)	·	2	·	10	·	·
SMILES	ANO1 block	MC4R ag barr	CSC inhib	MC4R antag cAMP	Beta apoptosis	ANO1 activ
Cc1ccc(NC(=O)Nc2ccc(Cl)cn2)cc1	·	5	·	-5	·	-5.9*
O=[N+]([O-])/C=C/c1c(OCc2ccccc2)ccc2ccccc12	i	2	-9	12	115*	i
CCOC(=O)N/N=C/c1ccc(N(CC)CC)cc1O	i	-1	·	-21	·	i
Fc1ccc(Oc2nc(-c3ccccn3)nc3ccccc23)cc1	i	1	-7	-5	77*	i
CCOc1ccccc1OCCCCCc1c(C)n[nH]c1C	i	4	-15	9	2	i
C[C@@H]1CN([C@H](C)CO)C(=O)CCCn2nncc2CO[C@H]1CN(C)Cc1ccc(Cl)c(Cl)c1	·	-1	·	-4	·	·
O=C(O)C1=NN(c2cc(Cl)c(S(=O)(=O)O)cc2Cl)C(=O)C1	·	0	·	3	·	i
C=C(C)COc1ccc(-c2[nH]ncc2Oc2ccccc2OCC)c(O)c1	100*	-1	?	-1	39	i
Oc1c(C(Nc2cccc(C(F)(F)F)c2)c2ccncc2)ccc2cccnc12 (stereo unspecified)	i	-5	54	-2	79*	i
O=C(NNC(=O)c1cc(-c2ccccc2)nc2ccccc12)Nc1cccc(Cl)c1	100*	1	60	8	3	i
N#Cc1ccc(-c2ccc(Cl)cc2)nc1SCC(=O)c1cccc(Cl)c1	i	-2	10	2	91*	i
CCN(CC)S(=O)(=O)c1ccc(OC)c(NC(=O)c2ccc([N+](=O)[O-])cc2)c1	i	-1	-8	7	·	i
COc1ccc(CN(C(=O)/C=C/C(=O)c2ccc(OC)cc2O)C(C(=O)NC2CCCCC2)c2ccncc2)cc1 (stereo unspecified)	i	0	-1	10	2	i
COc1cccc(C2CC(c3cccs3)=NN2C(=O)CSc2nc3c(cnn3-c3ccc(F)cc3)c(=O)[nH]2)c1OC (stereo unspecified)	i	0	118*	13	6	i
S=C(NCCSCc1c(Cl)cccc1Cl)Nc1ccccc1	100*	2	·	7	4	i
O=c1cc(C(Cl)(Cl)Cl)oc2c1ccc1ccccc12	i	-2	116*	-23	73	i
